The values that follow come from ChEMBL document CHEMBL4017520, “Discovery, Structure-Activity Relationship, and Antiparkinsonian Effect of a Potent and Brain-Penetrant Chemical Series of Positive Allosteric Modulators of Metabotropic Glutamate Receptor 4” (J Med Chem, 2017).

Active and inactive are the calls of the source. The rule behind the calls is not given here.

Data set [1] is described as follows: AUC (0 to infinity) in Sprague-Dawley rat plasma at 30 mg/kg, ip administered as single dose by LC-MS/MS analysis. Type of data set: ADME, organism-based. Also noted: dose 30 mg/kg, time infinity, route intraperitoneal. The method in brief:
(§1)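 Rats dosed ip at 10 or 30 mg/kg. Plasma Cmax, Tmax, half-life and AUC0–inf were determined. Brain concentration was measured 30 min postdose, and brain/plasma ratio was taken at 30 min. Values are the mean (±SEM) of 3 rats.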

In data set [2] the target is Amine oxidase [flavin-containing] A (Homo sapiens, UniProt P21397). Kind of data set: Activity at MAO-A (unknown origin) up to 10 uM. It counts as ADME.
Sequence of Amine oxidase [flavin-containing] A (P21397 whole entry): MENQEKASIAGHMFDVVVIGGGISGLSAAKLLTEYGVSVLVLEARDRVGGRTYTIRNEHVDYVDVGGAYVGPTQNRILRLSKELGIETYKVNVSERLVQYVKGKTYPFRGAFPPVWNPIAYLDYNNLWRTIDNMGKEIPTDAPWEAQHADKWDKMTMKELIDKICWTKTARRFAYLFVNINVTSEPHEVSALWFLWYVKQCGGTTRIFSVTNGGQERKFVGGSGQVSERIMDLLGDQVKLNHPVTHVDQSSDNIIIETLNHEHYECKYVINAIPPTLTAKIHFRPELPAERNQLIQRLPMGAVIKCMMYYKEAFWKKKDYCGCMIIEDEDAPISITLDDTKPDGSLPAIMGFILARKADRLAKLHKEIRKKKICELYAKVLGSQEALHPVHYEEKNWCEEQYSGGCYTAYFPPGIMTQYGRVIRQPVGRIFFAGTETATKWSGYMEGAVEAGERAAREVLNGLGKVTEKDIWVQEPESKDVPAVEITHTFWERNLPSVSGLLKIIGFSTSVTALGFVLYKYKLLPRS
Data set [3] in a line: Cmax in Sprague-Dawley rat at 1 mg/kg, iv administered as single dose by LC-MS/MS analysis. Type of data set: ADME, organism-based. The following applies: in vivo. Also noted: dose 1 mg/kg, route intravenous.
A short description of data set [4]: AUC (0 to infinity) in C57BL/6 mouse at 2 mg/kg, iv administered as single dose by LC-MS/MS analysis. It counts as ADME, organism-based. Also noted: dose 2 mg/kg, time infinity, route intravenous. The following applies: in vivo.
A short description of data set [5]: Cmax in Sprague-Dawley rat plasma at 30 mg/kg, ip administered as single dose by LC-MS/MS analysis. Type of data set: ADME, organism-based. Also noted: dose 30 mg/kg, route intraperitoneal. The method in brief:
as §1

Data set [6] can be described thus: Half life in Sprague-Dawley rat plasma at 30 mg/kg, ip administered as single dose by LC-MS/MS analysis. Type of data set: ADME, organism-based. The method in brief:
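Single dose ip (10 or 30 mg/kg, rat) or oral (10 mg/kg, rat or mouse); plasma Cmax, Tmax, half-life, AUC0−inf derived; brain concentration and brain/plasma ratio at 30 min postdose. Mean of 3 rats or 2 mice.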

Data set [7] is described as follows: Drug uptake in Sprague-Dawley rat brain at 30 mg/kg, ip after 30 mins post dose administered as single dose by LC-MS/MS analysis. The following applies: read-out: Drug uptake. Type of data set: ADME, organism-based. The method in brief:
as §1

Data set [8] in a line: Oral bioavailability in Sprague-Dawley rat plasma at 10 mg/kg administered as single dose by LC-MS/MS analysis. It counts as ADME, organism-based.
Another data set has as its system Plasma. Description: Drug level in Sprague-Dawley rat plasma at 10 mg/kg, po administered as single dose measured at 24 hrs post dose by LC-MS/MS analysis. The settings on record: in vivo. Type of data set: ADME, organism-based. The method in brief: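 Rats given a single oral dose of 10 mg/kg. The first plasma sample was taken at 15 min, and sampling continued to 24 h postdose. Brain was sampled at 30 min. Values are the mean (±SEM) of 3 rats.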

The subject of a further data set is Mus musculus. Description: Anti-parkinson's activity in C57BL/6 mouse assessed as brain concentration required for reversal of haloperidol-induced catalepsy at 30 mg/kg, ip after 40 mins. Type of data set: functional.
The test system of a further data set is Brain. Kind of data set: Fraction unbound in Sprague-Dawley rat brain at 30 mg/kg, ip after 120 mins. It counts as ADME, organism-based. The following applies: in vivo, 2 h.
Data set [9] can be described thus: Ratio of fraction unbound in Sprague-Dawley rat brain at 30 mg/kg, ip after 120 mins to EC50 for rat mGlu4 receptor expressed in HEK293 cells.
A short description of data set [10]: Ratio of drug uptake in Sprague-Dawley rat brain to plasma at 30 mg/kg, ip after 30 to 60 mins. Type of data set: ADME, organism-based. The settings on record: read-out: BPR. The method in brief: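 Rats dosed 30 mg/kg ip; plasma sampled over time, brain measured at 30 and 60 min; brain/plasma ratio averaged over 30 and 60 min.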
Data set [11] deals with Rattus norvegicus. Description: Toxicity in 6-OHDA induced parkinsonian motor deficit Sprague-Dawley rat model assessed as induction of dyskinesia at 30 mg/kg, ip. The following applies: in vivo. It counts as organism-based.
For data set [12], the target named is Metabotropic glutamate receptor 1 (Homo sapiens) (UniProt Q13255). Description: Activity at human mGlu1 receptor expressed in HEK293 cells co-expressing Gi/Gq assessed as effect on intracellular calcium level up to 10 uM after 10 mins by Fluo4-AM dye based fluorescence assay. Type of data set: functional, cell-based. The method in brief:
(§2)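 HEK-293 cells transiently expressing the human mGluR with a promiscuous or chimeric G protein were serum-starved 3 h and loaded 1.5 h with 1 μM Fluo4-AM. Compound alone was added in assay buffer, and calcium fluorescence (ex 485/em 525) was recorded for 10 min as agonist readout.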

Data set [13] deals with Metabotropic glutamate receptor 5 (Homo sapiens) (UniProt P41594). Description: Activity at human mGlu5 receptor expressed in HEK293 cells co-expressing Gi/Gq assessed as effect on intracellular calcium level up to 10 uM after 10 mins by Fluo4-AM dye based fluorescence assay. It counts as functional, cell-based. The method in brief: as §2
In data set [14] the target is Metabotropic glutamate receptor 2 (Homo sapiens) (UniProt Q14416). Kind of data set: Activity at human mGlu2 receptor expressed in HEK293 cells co-expressing Gi/Gq assessed as effect on intracellular calcium level up to 10 uM after 10 mins by Fluo4-AM dye based fluorescence assay. It counts as functional, cell-based. The method in brief: as §2
Sequence of Metabotropic glutamate receptor 2 (Homo sapiens) (Q14416 19-872 limits assumed): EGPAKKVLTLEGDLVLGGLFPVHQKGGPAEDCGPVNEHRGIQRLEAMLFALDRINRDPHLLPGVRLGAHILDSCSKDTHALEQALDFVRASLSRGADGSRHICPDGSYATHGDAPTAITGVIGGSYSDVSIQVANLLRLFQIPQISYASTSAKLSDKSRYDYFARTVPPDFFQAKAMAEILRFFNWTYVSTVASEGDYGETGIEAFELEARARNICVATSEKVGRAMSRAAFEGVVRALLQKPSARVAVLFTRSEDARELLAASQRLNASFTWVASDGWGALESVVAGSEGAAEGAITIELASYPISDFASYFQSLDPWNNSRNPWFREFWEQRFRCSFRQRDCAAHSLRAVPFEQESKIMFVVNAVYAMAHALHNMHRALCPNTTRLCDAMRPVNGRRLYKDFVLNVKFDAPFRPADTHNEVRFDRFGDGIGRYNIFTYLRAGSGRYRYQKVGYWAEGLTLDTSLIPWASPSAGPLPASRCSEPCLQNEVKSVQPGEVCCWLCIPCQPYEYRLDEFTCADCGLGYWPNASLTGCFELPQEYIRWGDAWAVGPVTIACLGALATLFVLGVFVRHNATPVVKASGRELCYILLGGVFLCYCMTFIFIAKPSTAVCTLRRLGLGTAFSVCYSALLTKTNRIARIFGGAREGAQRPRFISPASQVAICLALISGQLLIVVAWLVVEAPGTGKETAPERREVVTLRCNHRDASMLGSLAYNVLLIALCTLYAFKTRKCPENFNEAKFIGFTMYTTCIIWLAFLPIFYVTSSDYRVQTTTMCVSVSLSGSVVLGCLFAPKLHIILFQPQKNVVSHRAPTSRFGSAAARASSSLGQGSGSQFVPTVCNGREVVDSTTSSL
The target of data set [15] is Metabotropic glutamate receptor 8 (Homo sapiens) (UniProt O00222). Kind of data set: Agonist activity at human mGlu8 receptor expressed in HEK293 cells co-expressing Gi/Gq assessed as increase in intracellular calcium level at 10 uM after 10 mins by Fluo4-AM dye based fluorescence assay relative to control. Type of data set: functional, cell-based. The method in brief: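 Human mGluR8 in transiently transfected HEK293 cells loaded with Fluo4-AM. Compound alone was added and fluorescence followed for 10 min. Stimulation is expressed relative to the maximal glutamate response.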

In data set [16] the target is D(1A) dopamine receptor (Homo sapiens) (UniProt P21728). Description: Agonist activity at D1 receptor (unknown origin) at 10 uM.
Sequence of D(1A) dopamine receptor (Homo sapiens) (P21728 whole entry): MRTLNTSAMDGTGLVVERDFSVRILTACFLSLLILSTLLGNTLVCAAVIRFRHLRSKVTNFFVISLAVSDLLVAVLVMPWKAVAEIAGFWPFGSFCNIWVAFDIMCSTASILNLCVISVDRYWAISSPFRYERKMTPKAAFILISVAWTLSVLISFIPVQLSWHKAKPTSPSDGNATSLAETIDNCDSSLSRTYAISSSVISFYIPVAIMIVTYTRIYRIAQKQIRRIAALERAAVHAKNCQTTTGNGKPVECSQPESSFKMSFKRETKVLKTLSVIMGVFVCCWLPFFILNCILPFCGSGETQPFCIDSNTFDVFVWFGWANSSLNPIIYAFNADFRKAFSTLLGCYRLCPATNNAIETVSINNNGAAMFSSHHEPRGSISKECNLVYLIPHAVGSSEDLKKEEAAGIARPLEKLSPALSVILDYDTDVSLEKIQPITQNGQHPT
Data set [17] deals with D(2) dopamine receptor (Homo sapiens) (UniProt P14416). Description: Agonist activity at D2L receptor (unknown origin) at 10 uM.
Sequence of D(2) dopamine receptor (Homo sapiens) (P14416 whole entry): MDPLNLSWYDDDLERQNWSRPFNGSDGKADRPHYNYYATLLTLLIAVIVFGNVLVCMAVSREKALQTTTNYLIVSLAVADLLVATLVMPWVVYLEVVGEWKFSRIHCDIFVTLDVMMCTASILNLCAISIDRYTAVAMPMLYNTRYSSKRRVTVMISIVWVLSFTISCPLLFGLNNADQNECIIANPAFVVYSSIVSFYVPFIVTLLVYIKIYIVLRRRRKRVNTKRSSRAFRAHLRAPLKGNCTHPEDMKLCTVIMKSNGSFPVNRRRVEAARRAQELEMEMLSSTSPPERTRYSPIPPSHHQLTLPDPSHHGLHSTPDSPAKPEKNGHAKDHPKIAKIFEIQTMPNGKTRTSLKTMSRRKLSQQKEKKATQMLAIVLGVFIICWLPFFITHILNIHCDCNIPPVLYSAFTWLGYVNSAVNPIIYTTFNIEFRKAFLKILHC
Data set [18] shares this target. Kind of data set: Positive allosteric modulation of D2L receptor (unknown origin) at 10 uM.
Data set [19] has as its target Adenosine receptor A2a (Homo sapiens) (UniProt P29274). Kind of data set: Antagonist activity at A2A receptor (unknown origin) at 10 uM.
The target in data set [20] is Tyrosine-protein kinase JAK3 (Homo sapiens) (UniProt P52333). Kind of data set: Inhibition of JAK3 (unknown origin) at 10 uM.
Sequence of Tyrosine-protein kinase JAK3 (Homo sapiens) (P52333 whole entry): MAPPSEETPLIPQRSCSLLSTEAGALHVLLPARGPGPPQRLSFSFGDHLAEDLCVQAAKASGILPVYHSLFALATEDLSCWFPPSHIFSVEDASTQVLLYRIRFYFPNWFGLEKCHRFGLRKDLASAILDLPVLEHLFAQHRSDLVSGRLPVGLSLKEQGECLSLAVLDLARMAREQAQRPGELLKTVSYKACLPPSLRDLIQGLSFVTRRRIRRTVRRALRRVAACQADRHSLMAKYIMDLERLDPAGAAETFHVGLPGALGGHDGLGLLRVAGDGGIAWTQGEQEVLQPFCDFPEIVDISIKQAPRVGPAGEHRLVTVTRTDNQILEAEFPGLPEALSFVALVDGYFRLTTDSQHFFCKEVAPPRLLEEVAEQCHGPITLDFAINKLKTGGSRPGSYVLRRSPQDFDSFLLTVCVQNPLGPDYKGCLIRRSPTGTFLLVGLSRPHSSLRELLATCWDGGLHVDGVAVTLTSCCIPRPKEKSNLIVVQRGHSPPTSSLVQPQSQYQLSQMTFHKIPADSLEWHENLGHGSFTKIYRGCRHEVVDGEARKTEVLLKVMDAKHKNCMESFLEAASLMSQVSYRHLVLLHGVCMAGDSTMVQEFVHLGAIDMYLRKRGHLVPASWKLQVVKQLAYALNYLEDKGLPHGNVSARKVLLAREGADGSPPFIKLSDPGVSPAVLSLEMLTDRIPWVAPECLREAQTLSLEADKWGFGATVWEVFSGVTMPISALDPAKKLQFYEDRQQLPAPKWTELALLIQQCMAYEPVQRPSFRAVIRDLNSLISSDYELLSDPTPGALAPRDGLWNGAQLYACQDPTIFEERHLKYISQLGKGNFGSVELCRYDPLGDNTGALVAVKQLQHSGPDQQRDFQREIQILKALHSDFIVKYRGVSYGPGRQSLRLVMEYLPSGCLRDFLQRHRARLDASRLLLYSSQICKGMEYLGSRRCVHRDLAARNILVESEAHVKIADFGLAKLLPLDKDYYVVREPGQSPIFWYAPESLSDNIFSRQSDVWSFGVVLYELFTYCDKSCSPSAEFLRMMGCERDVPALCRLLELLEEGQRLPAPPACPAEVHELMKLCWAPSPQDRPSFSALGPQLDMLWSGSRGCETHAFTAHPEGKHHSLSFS
For data set [21], the system named is Rattus norvegicus. Description: Protection against 6-OHDA induced parkinsonian motor deficit in Sprague-Dawley rat assessed as increase in rearing time at 30 mg/kg, ip after 28 days post surgery. It counts as functional, organism-based. The method in brief: (§3)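 Adult male Sprague−Dawley rats with bilateral 6-OHDA striatal lesions given compound 30 mg/kg ip or vehicle at T0; spontaneous locomotor activity (active time, slow activity, rearing) counted in 5-min bins versus pre-surgery vehicle; n = 10.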

Data set [22] concerns Rattus norvegicus. Kind of data set: Protection against 6-OHDA induced parkinsonian motor deficit in Sprague-Dawley rat assessed as increase in slow activity at 30 mg/kg, ip after 30 to 120 mins post administration. Type of data set: functional, organism-based. The method in brief:
as §3

The target of data set [23] is Metabotropic glutamate receptor 1 (Homo sapiens) (UniProt Q13255). Kind of data set: Activity at human mGlu1 receptor expressed in HEK293 cells co-expressing Gi/Gq assessed as effect on EC20/EC80 glutamate-induced intracellular calcium level up to 10 uM preincubated for 10 mins followed by glutamate addition measured for 3 mins by Fluo4-AM dye based fluorescence assay. Type of data set: functional, cell-based. The method in brief:
(§4)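 HEK-293 cells were electroporated with the human mGluR plus a promiscuous or chimeric G protein and cultured 24 h, then serum-starved 3 h. Cells were loaded 1.5 h with 1 μM Fluo4-AM in HBSS/HEPES buffer with probenecid and 0.1% BSA. Compound was added for 10 min, then glutamate at EC20 (PAM) or EC80 (NAM), and fluorescence (ex 485/em 525) was read for 3 min.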

Data set [24] deals with Metabotropic glutamate receptor 2 (Homo sapiens) (UniProt Q14416). Kind of data set: Activity at human mGlu2 receptor expressed in HEK293 cells co-expressing Gi/Gq assessed as effect on EC20/EC80 glutamate-induced intracellular calcium level up to 10 uM preincubated for 10 mins followed by glutamate addition measured for 3 mins by Fluo4-AM dye based fluorescence assay. Type of data set: functional, cell-based. The method in brief:
as §4

Sequence of Metabotropic glutamate receptor 1 (Homo sapiens) (Q13255 19-1194 limits assumed): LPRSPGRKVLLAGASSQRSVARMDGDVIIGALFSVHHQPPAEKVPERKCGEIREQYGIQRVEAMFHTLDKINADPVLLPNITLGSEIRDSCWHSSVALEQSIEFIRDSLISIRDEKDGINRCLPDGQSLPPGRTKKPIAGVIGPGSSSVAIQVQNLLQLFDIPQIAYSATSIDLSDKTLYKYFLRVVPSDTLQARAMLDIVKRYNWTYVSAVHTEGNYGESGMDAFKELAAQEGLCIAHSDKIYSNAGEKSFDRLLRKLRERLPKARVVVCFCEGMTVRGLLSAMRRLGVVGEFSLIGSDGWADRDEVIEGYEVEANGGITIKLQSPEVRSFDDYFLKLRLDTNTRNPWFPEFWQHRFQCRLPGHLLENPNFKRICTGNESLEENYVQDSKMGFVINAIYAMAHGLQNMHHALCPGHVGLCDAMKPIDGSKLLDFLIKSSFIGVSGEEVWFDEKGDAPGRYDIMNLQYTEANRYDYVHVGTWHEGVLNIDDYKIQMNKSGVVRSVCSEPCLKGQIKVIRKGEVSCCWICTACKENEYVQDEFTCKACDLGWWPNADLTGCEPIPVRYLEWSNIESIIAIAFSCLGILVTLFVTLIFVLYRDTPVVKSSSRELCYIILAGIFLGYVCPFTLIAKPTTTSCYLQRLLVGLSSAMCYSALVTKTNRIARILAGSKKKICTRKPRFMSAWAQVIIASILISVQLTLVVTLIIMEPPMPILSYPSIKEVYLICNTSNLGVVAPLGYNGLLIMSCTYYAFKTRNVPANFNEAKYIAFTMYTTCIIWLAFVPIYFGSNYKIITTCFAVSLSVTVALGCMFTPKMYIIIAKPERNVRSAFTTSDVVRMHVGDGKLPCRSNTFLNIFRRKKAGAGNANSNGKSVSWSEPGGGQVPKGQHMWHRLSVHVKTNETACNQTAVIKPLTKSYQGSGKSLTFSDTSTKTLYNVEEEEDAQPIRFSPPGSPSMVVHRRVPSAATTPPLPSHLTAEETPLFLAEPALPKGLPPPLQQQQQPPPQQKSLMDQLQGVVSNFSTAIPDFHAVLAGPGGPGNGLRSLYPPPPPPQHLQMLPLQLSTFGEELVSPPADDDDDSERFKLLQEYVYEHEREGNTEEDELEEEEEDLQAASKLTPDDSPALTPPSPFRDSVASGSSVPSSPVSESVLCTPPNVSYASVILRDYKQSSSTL
Sequence of Adenosine receptor A2a (Homo sapiens) (P29274 whole entry): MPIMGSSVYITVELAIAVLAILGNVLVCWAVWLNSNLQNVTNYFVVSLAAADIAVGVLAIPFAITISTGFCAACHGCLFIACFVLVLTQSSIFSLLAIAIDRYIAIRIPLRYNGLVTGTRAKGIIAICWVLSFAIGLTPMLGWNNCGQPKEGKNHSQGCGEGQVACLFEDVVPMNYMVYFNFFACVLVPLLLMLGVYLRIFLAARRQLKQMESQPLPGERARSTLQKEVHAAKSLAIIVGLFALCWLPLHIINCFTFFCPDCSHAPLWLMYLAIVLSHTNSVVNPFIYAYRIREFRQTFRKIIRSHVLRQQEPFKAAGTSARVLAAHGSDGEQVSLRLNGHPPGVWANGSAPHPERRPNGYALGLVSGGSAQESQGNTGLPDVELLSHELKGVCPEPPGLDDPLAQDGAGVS

Take `O/N=c1\cc(-c2cc3cccn3cn2)oc2ccc(OCCN3CCOCC3)cc12` [listing 1 of 2 here]: the AUC(0-inf) in data set [1] amounted to 11300 ng·h/mL; in data set [4], 269 ng·h/mL. Moreover, the Activity result in data set [2] is “Not Active”; with Rattus norvegicus [11] it was “Non-Toxic”. In addition, the Cmax in data set [3] came out at 444 ng/mL; in data set [5], 9320 ng/mL. In data set [6], this compound showed a half-life of 4.5 h. Moreover, the concentration at 0.5 h in data set [7] was determined as 22800 ng/g. The bioavailability in [8] is 54%. Also, in the data set on Plasma, the Drug uptake lay within 2 to 10%. The fEC50 in the data set with Mus musculus came out at 5 nM. Moreover, the “Drug uptake(free)” value in the data set on Brain is listed as 13 ng/g. For the same compound, the Ratio in [9] was 1.1. Further, the Kp in [10] turned out to be 3.25.
Take `O/N=c1\cc(-c2cc3cccn3cn2)oc2ccc(OCCN3CCOCC3)cc12` [listing 2 of 2 here]: the outcome in data set [12], in [13], in data set [14], in [16], in data set [17] and in data set [18] was inactive. Besides, the result in data set [19], in data set [23] and in [24] was inactive. The Activity in data set [15] stood at 23%. Also, in data set [20], the inhibition entry is “inactive”. The result in the data set on Rattus norvegicus [21] and with Rattus norvegicus [22] was Active.
